High-throughput results (PubChem)
PfM18AAP inh-1: blocks P. falciparum M18 aspartyl aminopeptidase; recombinant PfM18AAP, H-Glu-NHMec fluorogenic cleavage; inhibition, % at 7.35 µM; 290,000 compounds, 1.2% hits; AID 1822;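 active = inhibition above the campaign mean inhibition over all tested compounds plus 3 SD, cut at about 28% in these data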;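 note: 0% = plate median of test compound wells and 100% = 2 mM ZnCl2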
ZTA counter: counter-screen for EBNA-1 inhibitors: inhibitors of Epstein-Barr virus ZTA. P03206. ZTA-DNA binding, fluorescence polarization. inhibition, % at 11 µM. 320,000 compounds, 0.15% hits. AID 2234; in the data active = inhibition above about 33%
UBC13 inh: human UBC13 polyubiquitination inhibition | P61088 | UBC13 polyubiquitin chain formation, TR-FRET | 330,000 compounds, 0.47% hits | inhibition, % at 20 µM; in the data active = inhibition above about 45%, passing the limit was not always enough
Target sequence (P61088 whole entry, looked up): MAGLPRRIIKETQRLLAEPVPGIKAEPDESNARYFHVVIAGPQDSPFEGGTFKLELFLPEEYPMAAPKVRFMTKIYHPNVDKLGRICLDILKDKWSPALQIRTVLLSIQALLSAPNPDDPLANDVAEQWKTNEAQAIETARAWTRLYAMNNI
PfGluPho inh: PfG6PD (Plasmodium falciparum) enzyme inhibition; PfGluPho enzyme, NADPH resazurin-diaphorase fluorescence; inhibition, % at 20 µM; 350,000 compounds, 0.78% hits; AID 504690;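 active = inhibition reaching at least a set limit at 20 µM in the primary screen, cut at about 59% in these data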;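 note: 0% = DMSO wells with substrate and 100% = DMSO wells lacking glucose-6-phosphate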
Apaf1 inhib: inhibitors of human Apaf-1 apoptosome; O14727; reconstituted apoptosome caspase-3 activity, DEVD-Rh110 fluorescence; inhibition, % at 20 µM; 330,000 compounds, 0.71% hits; AID 489030; active = inhibition of at least 40% at 20 µM;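 note: plate controls were DMSO wells for no effect and DEVD-CHO caspase inhibitor wells for full effect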
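System – cell-free apoptosome with Apaf-1, procaspase-3 and caspase-9 · Buffer or medium – pH 7.5 Hepes buffer with CHAPS, BSA, DTT · Also added – cytochrome c with DEVD-Rh110 · Times – 30 min compound preincubation, 50 min activation, room temperature · Technique – Rh110 fluorescence intensity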
EBNA-1 inhibitor: blocks EBNA-1 binding to DNA; inhibition, % at 14.8 µM; EBNA-1 DNA binding, fluorescence polarization; AID 1950; 300,000 compounds, 0.34% hits; in the data active = inhibition above about 28%
PfM18AAP inh-2: confirmation of Plasmodium falciparum M18 aspartyl aminopeptidase inhibitors; shares compounds with PfM18AAP inh-1; inhibition, % at 7.35 µM; 2,400 compounds, 28% hits; recombinant PfM18AAP, H-Glu-NHMec fluorogenic cleavage;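 active = mean inhibition over replicate wells above the hit cutoff set for the earlier primary screen, cut at about 29% in these data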;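 note: 0% = median of test compound wells and 100% = 2 mM ZnCl2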
CTSL1 confirm: Cathepsin L (human) inhibition, confirmation | shares compounds with PfM18AAP inh-1 | inhibition, % at 5.96 µM | purified cathepsin L1, Z-Leu-Arg-MCA fluorescence | AID 2178 | 2,400 tested, under 10 active;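 active = average inhibition across replicates above the hit cutoff set in the earlier primary screen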;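 note: 0% = median of test compound wells and 100% = Z-Phe-Ala-diazomethylketone 1 µM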
Target sequence (P07711 whole entry, looked up): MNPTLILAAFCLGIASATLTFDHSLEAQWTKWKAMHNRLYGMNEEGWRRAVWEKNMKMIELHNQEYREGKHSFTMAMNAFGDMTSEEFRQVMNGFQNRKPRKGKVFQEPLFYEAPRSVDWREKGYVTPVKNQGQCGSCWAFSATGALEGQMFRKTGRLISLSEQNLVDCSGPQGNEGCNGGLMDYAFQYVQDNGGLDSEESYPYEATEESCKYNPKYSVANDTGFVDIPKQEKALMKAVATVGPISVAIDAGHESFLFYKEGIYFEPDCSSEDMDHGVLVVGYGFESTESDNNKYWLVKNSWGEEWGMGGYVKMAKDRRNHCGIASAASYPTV
* hit, by the source's call; x = not tested or not shown. Hits are enriched below; roughly 2.9% of the tested compounds scored in any of these assays.

SMILES	PfM18AAP inh-1	ZTA counter	UBC13 inh	PfGluPho inh	Apaf1 inhib	EBNA-1 inhibitor	PfM18AAP inh-2	CTSL1 confirm
COc1cc(/C=C/c2cc(C(=O)O)c3ccccc3n2)cc(OC)c1O	51*	16	-16	27	-11	-5	18	2
O=C(NNc1nc2ccccc2o1)c1ccccc1	41*	-9	4	-2	-4	6	0	0
CCCCCn1cnc2c(=S)nc(N)[nH]c21	41*	x	5	43	8	x	-19	5
Cn1c(CC(=O)Nc2ccc(Cl)c(Cl)c2)nnc1SCC(=O)NCc1ccccc1	-6	16	19	-18	-13	14	x	x
CN(CC(=O)Nn1cnnc1)S(=O)(=O)c1cc(Cl)ccc1Cl	44*	9	14	-5	-18	-4	45*	3
CCOC(=O)c1c(C)n(C)c2ccc(OC(=O)c3ccco3)cc12	1	-14	3	-2	-1	-11	x	x
NS(=O)(=O)c1ccc(NNC(=O)c2cccs2)cc1	55*	-13	-5	-9	-18	-10	36*	2
Cc1cc(C)nc(NS(=O)(=O)c2ccc(NC(=O)CSc3ncn[nH]3)cc2)n1	20	5	1	-3	1	2	x	x
Cc1cc(C)c(S(=O)(=O)Nc2ccc(O)c(Sc3ncn[nH]3)c2)cc1C	52*	14	5	32	-13	-1	22	2
COc1ccccc1N(CC(=O)N/N=C/c1ccc(SC)cc1)S(C)(=O)=O	3	-9	-7	-16	11	8	x	x
Cc1ccc2c(c1)c1c3n2CCN(C(=O)CN2CCN(C)CC2)C3CCC1 (stereo unspecified)	1	13	8	23	13	9	x	x
O=C(CN1c2ccccc2S(=O)(=O)c2ccccc21)NCc1ccc(F)cc1	-3	-4	-5	13	0	-2	x	x
C=CCn1c(C)cc(C(=O)CSc2nnc(C3CC3)n2C2CC2)c1C	x	-10	1	39	-6	x	x	x
O=C1CSC(=S)N1/N=C/c1ccc2c(c1)OCCO2	34*	-8	-5	-6	5	-2	-9	0
Cc1sc(NC(=O)C2CCCCC2C(=O)O)c(C(N)=O)c1C (stereo unspecified)	36*	0	4	3	-1	5	-56	-1
CCN1CCC2(CC1)C(C#N)=C(N)Oc1c2sc2nc(C)cc(C)c12	33*	5	-2	9	-2	4	-46	-1
COC(=O)CCC(=O)Nc1sc(C)c(C)c1C(N)=O	43*	6	-6	52	1	-10	18	3
Oc1cccc2oc(=S)[nH]c12	x	x	x	8	x	x	x	x
CCOC(=O)c1c(NC(=O)c2ccoc2C)sc(C)c1C	-9	4	16	2	5	0	x	x
Nc1ccccc1-c1ccccc1N	2	7	5	5	-8	3	x	x
O=S(=O)(NNc1cccc(Cl)n1)c1ccc(Cl)cc1	72*	x	-11	36	-1	x	49*	-1
CCC(=O)Nc1c(S(=O)(=O)c2ccccc2)c2nc3ccccc3nc2n1C(C)c1ccccc1 (stereo unspecified)	5	2	-20	6	35	-10	x	x
Cc1ccc(S(=O)(=O)N2C(=O)CCC2C(=O)Nn2cnnc2)cc1 (stereo unspecified)	66*	-12	8	-9	-8	-6	32*	-3
CCCn1c(N/N=C(C)\C=C\c2ccccc2)nc2c1c(=O)[nH]c(=O)n2C	44*	-10	-5	x	12	3	-20	3
O=C(NC1(C(F)(F)F)Oc2ccccc2O1)N1CCCC1	75*	16	8	6	8	12	45*	-1
SMILES	PfM18AAP inh-1	ZTA counter	UBC13 inh	PfGluPho inh	Apaf1 inhib	EBNA-1 inhibitor	PfM18AAP inh-2	CTSL1 confirm
Nc1ccccc1N=Nc1ccccc1N	41*	4	-215	14	9	-4	6	2
COc1ccc(/C=N\NC(=O)c2cc(O)c(O)c(O)c2)cc1CN1CCN(c2ccc(F)cc2)CC1	38*	3	x	39	x	5	-13	-1
COc1ccc(-n2cc(-c3ccc(OC)c(OC)c3)[nH]c2=S)cc1	41*	4	17	56	-14	0	4	10
CCC(C(=O)NCc1ccco1)n1nc(C)n2c(cc3occc32)c1=O (stereo unspecified)	-5	23	-7	4	5	-3	x	x
N#Cc1c(-c2ccc(F)cc2)cc(-c2ccccc2)nc1SCC(=O)NCC(=O)O	51*	-10	-2	23	6	6	6	6
CCN(CC)C(=O)OCCc1cc2ccccc2c(=O)o1	x	7	6	15	-4	x	x	x
Cc1cc(C(=O)COC(=O)Cc2n[nH]c(=O)c3ccccc23)c(C)n1-c1ccc2c(c1)OCCO2	9	1	6	38	2	6	x	x
CCN1CCN(S(=O)(=O)c2ccc(Cl)c(C(=O)N(C)Cc3ccccc3)c2)CC1	x	1	-1	1	-7	x	x	x
CCCOc1cccc(-c2nn(-c3ccccc3)cc2/C=C(\C#N)C(=O)NCCCn2ccnc2)c1	-7	-4	35	15	17	0	x	x
O=C(NC1CCC(O)CC1)c1ccc(-c2ccc([N+](=O)[O-])cc2)o1 (stereo unspecified)	33*	-9	-6	24	3	-5	-120	3
O=C(CSc1ccc2ccccc2c1)Nn1cnnc1	65*	16	-18	-16	-1	-10	51*	0
COc1cc(OC)c(C2Nc3cccc4cccc(c34)N2)c(OC)c1	6	x	-25	40	39	x	x	x
COc1cc(OC)c(OC)cc1/C=N/n1c(COc2ccccc2)n[nH]c1=S	33*	4	-9	39	10	-14	-1	1
CC(C)NC(=O)Nc1n[nH]c(Nc2ccc(Cl)cc2)n1	40*	11	6	2	-19	6	9	-3
CCC(CC)c1nnc(NC(=O)c2ccc3c(c2)OCO3)s1	36*	16	5	55	7	7	-27	1
Cc1ccc(Cn2c(SCCN3CCCCC3)nc3c2c(=O)[nH]c(=O)n3C)cc1	38*	4	5	53	11	-5	0	4
CCc1nnc(NC(=O)CSc2nc(-c3ccccc3)c(-c3ccccc3)o2)s1	-4	-1	-1	-16	9	5	x	x
NNc1nc(-c2ccccc2Cl)c2cc(Br)ccc2n1	32*	-4	-9	12	29	-18	-15	8
O=C(N/N=C/c1ccc(N2CCOCC2)cc1)C1COc2ccccc2O1 (stereo unspecified)	8	-1	4	10	7	10	x	x
C/C(CC(=O)Nc1ccccc1C#N)=N\NC(=O)c1ccncc1	37*	18	-1	1	-7	-1	-19	-4
O=S(=O)(Nc1cccc2ccccc12)c1cccs1	1	14	1	34	-3	0	x	x
